Results as given in the M2OR odorant receptor database.
Residue numbers refer to the chain shown, from its start.

Legend:
Settings in all cases: stereoisomer not certain
OR6S1 (Homo sapiens) = target: T1, OR6S1 (Homo sapiens) (UniProt Q8NH40)
T1 sequence (whole entry): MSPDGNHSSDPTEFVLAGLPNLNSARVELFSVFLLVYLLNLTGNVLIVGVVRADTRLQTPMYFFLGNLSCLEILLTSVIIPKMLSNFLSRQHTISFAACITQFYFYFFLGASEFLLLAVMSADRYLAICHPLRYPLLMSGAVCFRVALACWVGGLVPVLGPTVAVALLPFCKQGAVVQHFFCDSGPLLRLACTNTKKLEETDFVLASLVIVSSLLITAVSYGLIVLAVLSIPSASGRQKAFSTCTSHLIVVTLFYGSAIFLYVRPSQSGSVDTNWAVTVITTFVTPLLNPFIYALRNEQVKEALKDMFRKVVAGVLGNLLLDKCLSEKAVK
How it was run: (§1)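 Each receptor–molecule pair is labelled responsive or non-responsive (inactive) according to whether the original authors judged the measured signal statistically different from baseline. The data were taken from the main text and supplementary material of published papers and checked for typos and inconsistencies. Assay methods differed by source, with transient luciferase assays in mammalian cell lines being common.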

OR6S1 T42I V156I = system: T2, OR6S1 T42I V156I
T2 sequence (whole entry): T1 sequence (whole entry) with T42I, V156I
How it was run: as §1

OR6T1 (Homo sapiens) = target: T3, OR6T1 (Homo sapiens) (UniProt Q8NGN1)
T3 sequence (whole entry): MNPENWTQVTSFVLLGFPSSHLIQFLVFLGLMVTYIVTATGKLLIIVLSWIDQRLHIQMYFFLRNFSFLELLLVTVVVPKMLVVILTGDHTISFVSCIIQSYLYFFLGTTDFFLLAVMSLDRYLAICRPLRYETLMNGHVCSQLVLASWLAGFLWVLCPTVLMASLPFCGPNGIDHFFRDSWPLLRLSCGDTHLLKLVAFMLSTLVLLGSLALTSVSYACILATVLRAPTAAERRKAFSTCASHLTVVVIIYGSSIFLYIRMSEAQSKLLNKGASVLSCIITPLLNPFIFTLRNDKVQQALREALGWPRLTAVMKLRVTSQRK
How it was run: as §1

OR6T1 N2D = system: T4, OR6T1 N2D
T4 sequence (whole entry): T3 sequence (whole entry) with N2D
How it was run: as §1

OR6V1 (Homo sapiens) = target: T5, OR6V1 (Homo sapiens) (UniProt Q8N148)
T5 sequence (whole entry): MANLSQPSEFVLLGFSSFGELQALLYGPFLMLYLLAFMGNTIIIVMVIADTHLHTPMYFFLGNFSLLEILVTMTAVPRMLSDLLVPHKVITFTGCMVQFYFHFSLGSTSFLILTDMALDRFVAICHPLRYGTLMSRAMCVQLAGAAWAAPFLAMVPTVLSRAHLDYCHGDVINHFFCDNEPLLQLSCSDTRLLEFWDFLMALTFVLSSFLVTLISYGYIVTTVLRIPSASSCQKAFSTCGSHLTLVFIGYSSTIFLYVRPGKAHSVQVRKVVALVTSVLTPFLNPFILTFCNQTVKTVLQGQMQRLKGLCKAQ
How it was run: as §1

OR6X1 (Homo sapiens) = target: T6, OR6X1 (Homo sapiens) (UniProt Q8NH79)
T6 sequence (whole entry): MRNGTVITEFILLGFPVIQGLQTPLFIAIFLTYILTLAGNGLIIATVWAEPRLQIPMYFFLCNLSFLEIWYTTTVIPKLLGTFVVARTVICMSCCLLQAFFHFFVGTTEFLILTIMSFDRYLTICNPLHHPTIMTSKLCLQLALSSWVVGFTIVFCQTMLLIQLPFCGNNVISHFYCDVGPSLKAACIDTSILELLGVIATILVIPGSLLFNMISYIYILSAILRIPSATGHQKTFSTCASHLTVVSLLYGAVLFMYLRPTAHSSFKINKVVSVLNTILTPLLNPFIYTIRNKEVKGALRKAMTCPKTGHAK
How it was run: as §1

OR6Y1 (Homo sapiens) = target: T7, OR6Y1 (Homo sapiens) (UniProt Q8NGX8)
T7 sequence (whole entry): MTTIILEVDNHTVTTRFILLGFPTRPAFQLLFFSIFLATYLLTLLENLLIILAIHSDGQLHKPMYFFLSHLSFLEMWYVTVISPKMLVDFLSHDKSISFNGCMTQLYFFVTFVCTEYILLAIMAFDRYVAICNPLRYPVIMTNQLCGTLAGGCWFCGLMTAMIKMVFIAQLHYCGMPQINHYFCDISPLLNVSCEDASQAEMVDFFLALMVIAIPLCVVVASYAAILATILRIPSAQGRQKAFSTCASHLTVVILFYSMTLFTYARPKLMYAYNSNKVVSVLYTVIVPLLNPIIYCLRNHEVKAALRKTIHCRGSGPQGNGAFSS
How it was run: as §1

OR7A10 (Homo sapiens) = target: T8, OR7A10 (Homo sapiens) (UniProt O76100)
T8 sequence (whole entry): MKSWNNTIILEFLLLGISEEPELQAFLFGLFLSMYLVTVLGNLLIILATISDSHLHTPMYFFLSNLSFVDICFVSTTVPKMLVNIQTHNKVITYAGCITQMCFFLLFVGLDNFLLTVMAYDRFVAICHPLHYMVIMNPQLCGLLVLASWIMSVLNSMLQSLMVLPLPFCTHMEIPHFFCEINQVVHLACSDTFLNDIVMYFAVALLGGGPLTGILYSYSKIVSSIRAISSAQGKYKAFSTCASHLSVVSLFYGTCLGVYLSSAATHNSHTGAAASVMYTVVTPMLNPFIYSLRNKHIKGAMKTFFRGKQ
How it was run: as §1

OR7A17 (Homo sapiens) = target: T9, OR7A17 (Homo sapiens) (UniProt O14581)
T9 sequence (whole entry): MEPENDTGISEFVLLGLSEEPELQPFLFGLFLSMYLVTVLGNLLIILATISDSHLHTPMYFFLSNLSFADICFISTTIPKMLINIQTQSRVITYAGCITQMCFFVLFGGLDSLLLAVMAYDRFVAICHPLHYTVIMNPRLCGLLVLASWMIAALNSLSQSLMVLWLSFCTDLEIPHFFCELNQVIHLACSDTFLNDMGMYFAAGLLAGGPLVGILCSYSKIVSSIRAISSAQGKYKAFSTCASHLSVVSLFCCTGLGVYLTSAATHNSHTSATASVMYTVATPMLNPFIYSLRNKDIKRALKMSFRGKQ
How it was run: as §1

OR7A5 (Homo sapiens) = target: T10, OR7A5 (Homo sapiens) (UniProt Q15622)
T10 sequence (whole entry): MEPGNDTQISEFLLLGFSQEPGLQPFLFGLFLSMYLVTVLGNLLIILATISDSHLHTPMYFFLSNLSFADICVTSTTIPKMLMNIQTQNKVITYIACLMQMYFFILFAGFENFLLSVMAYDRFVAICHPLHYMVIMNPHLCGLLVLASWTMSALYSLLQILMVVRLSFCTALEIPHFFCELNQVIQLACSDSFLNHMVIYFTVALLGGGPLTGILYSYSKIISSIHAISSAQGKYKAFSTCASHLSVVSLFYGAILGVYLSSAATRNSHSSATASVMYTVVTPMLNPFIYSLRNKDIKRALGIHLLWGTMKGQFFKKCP
How it was run: as §1

Measured: odorant receptor agonist call;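 also: active if original authors judged signal statistically different from baseline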

CC1=C(O)C(=O)C(C)O1 (centres undefined)
inactive: OR6S1 (Homo sapiens) | OR6S1 T42I V156I | OR6T1 (Homo sapiens) | OR6T1 N2D | OR6V1 (Homo sapiens) | OR6X1 (Homo sapiens) | OR6Y1 (Homo sapiens) | OR7A10 (Homo sapiens) | OR7A17 (Homo sapiens) | OR7A5 (Homo sapiens)

CC1CCCCCCCCCCCCC(=O)C1 (centres undefined)
inactive: OR6S1 (Homo sapiens) | OR6T1 (Homo sapiens) | OR6V1 (Homo sapiens) | OR6X1 (Homo sapiens) | OR6Y1 (Homo sapiens) | OR7A10 (Homo sapiens) | OR7A17 (Homo sapiens) | OR7A5 (Homo sapiens)

Cc1cnc(C)c(C)n1
inactive: OR6S1 (Homo sapiens) | OR6S1 T42I V156I | OR6T1 (Homo sapiens) | OR6T1 N2D | OR6V1 (Homo sapiens) | OR6X1 (Homo sapiens) | OR6Y1 (Homo sapiens) | OR7A10 (Homo sapiens) | OR7A17 (Homo sapiens) | OR7A5 (Homo sapiens)

CCCC(S)CCOC(C)=O (centres undefined)
inactive: OR6S1 (Homo sapiens) | OR6S1 T42I V156I | OR6T1 (Homo sapiens) | OR6T1 N2D | OR6V1 (Homo sapiens) | OR6X1 (Homo sapiens) | OR6Y1 (Homo sapiens) | OR7A10 (Homo sapiens) | OR7A17 (Homo sapiens) | OR7A5 (Homo sapiens)

CC1=NC(C)C(C)S1 (centres undefined)
inactive: OR6S1 (Homo sapiens) | OR6S1 T42I V156I | OR6T1 (Homo sapiens) | OR6T1 N2D | OR6V1 (Homo sapiens) | OR6X1 (Homo sapiens) | OR6Y1 (Homo sapiens) | OR7A10 (Homo sapiens) | OR7A17 (Homo sapiens) | OR7A5 (Homo sapiens)

CCC(S)C(C)CO (centres undefined)
inactive: OR6S1 (Homo sapiens) | OR6T1 (Homo sapiens) | OR6V1 (Homo sapiens) | OR6X1 (Homo sapiens) | OR6Y1 (Homo sapiens) | OR7A10 (Homo sapiens) | OR7A17 (Homo sapiens) | OR7A5 (Homo sapiens)

CCCCCC(=O)C(C)C(C)=O (centres undefined)
inactive: OR6S1 (Homo sapiens) | OR6T1 (Homo sapiens) | OR6V1 (Homo sapiens) | OR6X1 (Homo sapiens) | OR6Y1 (Homo sapiens) | OR7A10 (Homo sapiens) | OR7A17 (Homo sapiens) | OR7A5 (Homo sapiens)
